Reference: article PMC4495880 (Biochemical pharmacology, 2010)
Read-outs that look alike come from different tables or passages of the source.

Tests used:
[1] = Protease inhibitors blocking BNP inactivation by human kidney membranes; format: biochemical; conditions: for effect on BNP inactivation: human membranes, data not shown; for effect of inhibitor on inactivation of rat BNP1-32 by human kidney membranes: 45 min, N = 8
[2] = Protease inhibitors blocking BNP inactivation by rat kidney membranes; format: biochemical; conditions: 40 μg rat kidney membranes, 45 min; cGMP bioassay; N = 8
[3] = cited from earlier work
[4] = Proteolysis bioassay: inactivation of BNP by human kidney membranes; format: in vitro ADME; conditions: 40 μg human kidney membranes, 45 min, 37°C; cGMP bioassay; mean, N = 8
Summary of the method: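 Rat BNP_1-32 incubated 45 min at 37°C with 40 μg crude human kidney membranes (diluted to 2 mg/ml in 50 mM Tris-HCl pH 7.5, 20% glycerol, 50 mM NaF). Stopped with 0.5 N perchloric acid, boiled 10 min, neutralised. Residual activity was read as cGMP (RIA) in serum-starved HEK293 cells expressing rat (1 min) or human (3 min) GC-A, with 1 mM IBMX. Remaining peptide was fitted to an untreated-peptide standard curve and expressed as % of peptide-only. Mean ± SEM, N = 8.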

[5] = Proteolysis bioassay: inactivation of BNP by rat kidney membranes; format: in vitro ADME; conditions: 40 μg rat kidney membranes, 45 min, 37°C; cGMP bioassay; mean, N = 4
Summary of the method: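 Human BNP_1-32 exposed to 40 μg crude rat kidney membranes (Tris-HCl pH 7.5/glycerol/NaF buffer, 2 mg/ml) for 45 min at 37°C. Perchloric acid stop, 10 min boil, NaOH neutralisation. Aliquot in DMEM, 25 mM HEPES pH 7.4, 1 mM IBMX applied to HEK293 cells stably expressing GC-A (rat receptor 1 min, human 3 min). cGMP by radioimmunoassay; peptide left derived from standard curve, % of starting peptide-only value. Mean ± SEM, N = 4.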

[6] = system: recombinant human meprin A and NEP; format: in vitro ADME
[7] = 40 μg human kidney membranes, 37°C, cGMP bioassay

Compound: O=S(=O)(F)Cc1ccccc1 [PMSF]
- effect on BNP inactivation [1]: neither had an effect

Compound: CC(=O)N[C@@H](CC(C)C)C(=O)N[C@@H](CC(C)C)C(=O)N[C@H](C=O)CCCNC(=N)N [leupeptin]
- effect of inhibitor on inactivation of human BNP1-32 by human kidney membranes ([1]; 40 μg human kidney membranes, 20 min, 37°C, cGMP bioassay): completely blocked activity losses
- effect of inhibitor on inactivation of rat BNP1-32 by human kidney membranes [1, 7]: blocked a portion of the activity loss
- effect of inhibitor on inactivation of rat BNP1-32 by rat kidney membranes [2]: had no effect

Compound: CC(C)C[C@H](NP(=O)(O)O[C@@H]1O[C@@H](C)[C@H](O)[C@@H](O)[C@H]1O)C(=O)N[C@@H](Cc1c[nH]c2ccccc12)C(=O)O [phosphoramidon]
- effect of inhibitor on inactivation of rat BNP1-32 by human kidney membranes [1, 7]: blocked a portion of the activity loss

Compound: Atrial natriuretic peptide [ANP]
- half-life [3]: ~ 2 min

Compound: CNP: natriuretic peptide, best substrate for NEP
- half-life ([3]; in vivo): ~ 2 min

Compound: Rat B-type natriuretic peptide 1–32 (SQDSAFRIQERLRNSKMAHSSSCFGQKIDRIG; Brain natriuretic peptide 45; UniProt P13205 77-108, looked up, fragment) [rat BNP1-32]
- bioactivity lost [4]: More than 75%

Compound: aprotinin
- effect on BNP inactivation [1]: neither had an effect

Compound: human B-type natriuretic peptide [human BNP1-32]
- initial bioactivity lost [5]: 48%
- additional loss of activity on longer incubation with purified enzymes [6]: did not result in any additional loss
- additional loss of activity on sequential addition of the enzymes [6]: did not result in any additional loss
- half-life [3]: ~ 20 min
